Measurements taken from ChEMBL document CHEMBL5303300, “EUbOPEN Chemogenomics Library - Multiplex” (2023).
Several values for one entry are separate records, joined by “and”; a condition that tells them apart may be missing. Identical values can stand only once.

Tested on: Fibroblast
Test: Multiplex assay against human fibroblast
Assay type: toxicity, cell-based
Conditions: number of replicates 2
Procedure, shortened: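 Live cells were stained at seeding with Hoechst33342, BioTracker Green Microtubule Cytoskeleton Dye, MitoTracker Red and Annexin V Alexa Fluor 680. Following compound addition, they were imaged on a CQ1 microscope at 37°C and 5% CO2 and gated by CellPathfinder machine learning into Hoechst high-intensity objects or normal cells, with normal cells split into healthy, pyknosed or fragmented nuclei and pyknosed cells into mitotic or apoptotic. Tubulin, mitochondrial-mass and membrane-permeability phenotypes are per cents of healthy-nucleus cells.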

[1] = 12 h, 1 µM, compound concentration 1 uM
[2] = 12 h, 10 µM, compound concentration 10 uM
[3] = 24 h, 1 µM, compound concentration 1 uM
[4] = 24 h, 10 µM, compound concentration 10 uM
[5] = 48 h, 1 µM, compound concentration 1 uM
[6] = 48 h, 10 µM, compound concentration 10 uM

With `COc1cc(N(C)c2ccnc3ccc(C(F)(F)F)cc23)cc(OC)c1OC` the “Population Apoptotic (%)” value [1] was 43% and 38%, the “Population Fragmented Nuclei (%)” value [1] was 7% and 10% and the “Population Healthy Nuclei (%)” value [1] was 68% and 65%. For the same compound, the “Population Hoechst High Intensity Objects (%)” value [1] was 0%, the “Population Membrane Permeable-Phenotype (%)” value [1] was 10% and 7% and the “Population Mitochondria Different-Phenotype (%)” value [1] was 0%. For the same compound, the “Population Mitotic Cells (%)” value [1] was 56% and 61%, the “Population Normal (%)” value [1] was 100% and 99% and the “Population Pyknosed Nuclei (%)” value [1] was 23% and 24%. For the same compound, the “Population Tubulin-Different-Phenotype (%)” value [1] was 21% and 18%, the “Total Cell Count” value [1] was 216 and 225 and the “Population Apoptotic (%)” value [2] was 48% and 39%. The “Population Fragmented Nuclei (%)” value [2] was 6% and 11%, the “Population Healthy Nuclei (%)” value [2] was 77% and 63% and the “Population Hoechst High Intensity Objects (%)” value [2] was 0%. For the same compound, the “Population Membrane Permeable-Phenotype (%)” value [2] was 4% and 9%, the “Population Mitochondria Different-Phenotype (%)” value [2] was 5% and 4% and the “Population Mitotic Cells (%)” value [2] was 51% and 60%. For the same compound, the “Population Normal (%)” value [2] was 100%, the “Population Pyknosed Nuclei (%)” value [2] was 15% and 24% and the “Population Tubulin-Different-Phenotype (%)” value [2] was 33% and 40%. For the same compound, the “Total Cell Count” value [2] was 175 and 219, the “Population Apoptotic (%)” value [3] was 48% and 50% and the “Population Fragmented Nuclei (%)” value [3] was 7% and 13%. The “Population Healthy Nuclei (%)” value [3] was 69% and 59%, the “Population Hoechst High Intensity Objects (%)” value [3] was 0% and the “Population Membrane Permeable-Phenotype (%)” value [3] was 8% and 4%. For the same compound, the “Population Mitochondria Different-Phenotype (%)” value [3] was 1%, the “Population Mitotic Cells (%)” value [3] was 51% and 49% and the “Population Normal (%)” value [3] was 100% and 99%. The “Population Pyknosed Nuclei (%)” value [3] was 23% and 27%, the “Population Tubulin-Different-Phenotype (%)” value [3] was 24% and 14% and the “Total Cell Count” value [3] was 229 and 213. For the same compound, the “Population Apoptotic (%)” value [4] was 60% and 54%, the “Population Fragmented Nuclei (%)” value [4] was 9% and 12% and the “Population Healthy Nuclei (%)” value [4] was 71% and 66%. For the same compound, the “Population Hoechst High Intensity Objects (%)” value [4] was 0%, the “Population Membrane Permeable-Phenotype (%)” value [4] was 4% and the “Population Mitochondria Different-Phenotype (%)” value [4] was 3% and 6%. The “Population Mitotic Cells (%)” value [4] was 39% and 45%, the “Population Normal (%)” value [4] was 100% and 99% and the “Population Pyknosed Nuclei (%)” value [4] was 18% and 20%. The “Population Tubulin-Different-Phenotype (%)” value [4] was 27% and 30%, the “Total Cell Count” value [4] was 176 and 216 and the “Population Apoptotic (%)” value [5] was 66% and 47%. For the same compound, the “Population Fragmented Nuclei (%)” value [5] was 8% and 14%, the “Population Healthy Nuclei (%)” value [5] was 73% and 61% and the “Population Hoechst High Intensity Objects (%)” value [5] was 0%. For the same compound, the “Population Membrane Permeable-Phenotype (%)” value [5] was 1% and 7%, the “Population Mitochondria Different-Phenotype (%)” value [5] was 0% and the “Population Mitotic Cells (%)” value [5] was 33% and 52%. The “Population Normal (%)” value [5] was 100%, the “Population Pyknosed Nuclei (%)” value [5] was 18% and 23% and the “Population Tubulin-Different-Phenotype (%)” value [5] was 10% and 12%. The “Total Cell Count” value [5] was 229 and 214, the “Population Apoptotic (%)” value [6] was 64% and 75% and the “Population Fragmented Nuclei (%)” value [6] was 9% and 12%. The “Population Healthy Nuclei (%)” value [6] was 72% and 70%, the “Population Hoechst High Intensity Objects (%)” value [6] was 0% and the “Population Membrane Permeable-Phenotype (%)” value [6] was 0% and 1%. For the same compound, the “Population Mitochondria Different-Phenotype (%)” value [6] was 3% and 5%, the “Population Mitotic Cells (%)” value [6] was 35% and 24% and the “Population Normal (%)” value [6] was 99% and 100%. For the same compound, the “Population Pyknosed Nuclei (%)” value [6] was 18% and 16%, the “Population Tubulin-Different-Phenotype (%)” value [6] was 35% and 25% and the “Total Cell Count” value [6] was 173 and 226.
In the case of `c1ccc2c(-c3coc4cc(-c5ccc(N6CCNCC6)cc5)cnc34)ccnc2c1`, the “Population Apoptotic (%)” value [1] was 33% and 46%, the “Population Fragmented Nuclei (%)” value [1] was 18% and the “Population Healthy Nuclei (%)” value [1] was 69% and 66%. For the same compound, the “Population Hoechst High Intensity Objects (%)” value [1] was 0%, the “Population Mitochondria Different-Phenotype (%)” value [1] was 0% and 2% and the “Population Mitotic Cells (%)” value [1] was 66% and 53%. The “Population Normal (%)” value [1] was 100%, the “Population Pyknosed Nuclei (%)” value [1] was 16% and 14% and the “Population Tubulin-Different-Phenotype (%)” value [1] was 10% and 15%. The “Total Cell Count” value [1] was 182 and 274, the “Population Apoptotic (%)” value [2] was 68% and 73% and the “Population Fragmented Nuclei (%)” value [2] was 15% and 7%. The “Population Hoechst High Intensity Objects (%)” value [2] was 0%, the “Population Mitochondria Different-Phenotype (%)” value [2] was 8% and 0% and the “Population Mitotic Cells (%)” value [2] was 31% and 26%. For the same compound, the “Population Normal (%)” value [2] was 100% and 98%, the “Population Pyknosed Nuclei (%)” value [2] was 52% and 91% and the “Population Tubulin-Different-Phenotype (%)” value [2] was 35% and 100%. The “Total Cell Count” value [2] was 223 and 162, the “Population Apoptotic (%)” value [3] was 44% and 60% and the “Population Healthy Nuclei (%)” value [3] was 73% and 71%. For the same compound, the “Population Hoechst High Intensity Objects (%)” value [3] was 0%, the “Population Mitochondria Different-Phenotype (%)” value [3] was 0% and 2% and the “Population Mitotic Cells (%)” value [3] was 56% and 40%. For the same compound, the “Population Normal (%)” value [3] was 100%, the “Population Pyknosed Nuclei (%)” value [3] was 12% and 11% and the “Population Tubulin-Different-Phenotype (%)” value [3] was 15% and 9%. The “Total Cell Count” value [3] was 195 and 271, the “Population Apoptotic (%)” value [4] was 77% and 80% and the “Population Fragmented Nuclei (%)” value [4] was 9%. For the same compound, the “Population Hoechst High Intensity Objects (%)” value [4] was 0%, the “Population Mitotic Cells (%)” value [4] was 22% and 19% and the “Population Normal (%)” value [4] was 98% and 100%. The “Population Pyknosed Nuclei (%)” value [4] was 83% and 66%, the “Population Tubulin-Different-Phenotype (%)” value [4] was 80% and 50% and the “Total Cell Count” value [4] was 163 and 202. The “Population Apoptotic (%)” value [5] was 53% and 48%, the “Population Fragmented Nuclei (%)” value [5] was 16% and 27% and the “Population Healthy Nuclei (%)” value [5] was 76% and 63%. The “Population Mitochondria Different-Phenotype (%)” value [5] was 0%, the “Population Mitotic Cells (%)” value [5] was 46% and 51% and the “Population Normal (%)” value [5] was 100% and 99%. For the same compound, the “Population Pyknosed Nuclei (%)” value [5] was 6% and 8%, the “Population Tubulin-Different-Phenotype (%)” value [5] was 10% and 11% and the “Total Cell Count” value [5] was 208 and 323. The “Population Apoptotic (%)” value [6] was 84% and 91%, the “Population Fragmented Nuclei (%)” value [6] was 21% and the “Population Healthy Nuclei (%)” value [6] was 28% and 18%. The “Population Hoechst High Intensity Objects (%)” value [6] was 0%, the “Population Mitochondria Different-Phenotype (%)” value [6] was 2% and 7% and the “Population Mitotic Cells (%)” value [6] was 8%. The “Population Normal (%)” value [6] was 99%, the “Population Pyknosed Nuclei (%)” value [6] was 50% and 63% and the “Population Tubulin-Different-Phenotype (%)” value [6] was 44% and 38%. For the same compound, the “Total Cell Count” value [6] was 171 and 210.
For `O=C1NC(=NCc2cccs2)SC1=Cc1ccc2ncccc2c1`, the “Population Apoptotic (%)” value [1] was 31% and 38%, the “Population Fragmented Nuclei (%)” value [1] was 17% and 11% and the “Population Healthy Nuclei (%)” value [1] was 65% and 76%. The “Population Hoechst High Intensity Objects (%)” value [1] was 0%, the “Population Membrane Permeable-Phenotype (%)” value [1] was 4% and 3% and the “Population Mitochondria Different-Phenotype (%)” value [1] was 0%. For the same compound, the “Population Mitotic Cells (%)” value [1] was 68% and 61%, the “Population Normal (%)” value [1] was 100% and the “Population Pyknosed Nuclei (%)” value [1] was 16% and 12%. The “Population Tubulin-Different-Phenotype (%)” value [1] was 5% and 6%, the “Total Cell Count” value [1] was 193 and 211 and the “Population Apoptotic (%)” value [2] was 50% and 51%. For the same compound, the “Population Fragmented Nuclei (%)” value [2] was 13% and 9%, the “Population Healthy Nuclei (%)” value [2] was 74% and 78% and the “Population Hoechst High Intensity Objects (%)” value [2] was 0%. For the same compound, the “Population Membrane Permeable-Phenotype (%)” value [2] was 2% and 4%, the “Population Mitochondria Different-Phenotype (%)” value [2] was 0% and 1% and the “Population Mitotic Cells (%)” value [2] was 50% and 48%. For the same compound, the “Population Normal (%)” value [2] was 100%, the “Population Pyknosed Nuclei (%)” value [2] was 12% and the “Population Tubulin-Different-Phenotype (%)” value [2] was 34% and 20%. For the same compound, the “Total Cell Count” value [2] was 190 and 238, the “Population Apoptotic (%)” value [3] was 42% and 26% and the “Population Fragmented Nuclei (%)” value [3] was 15% and 10%. The “Population Healthy Nuclei (%)” value [3] was 66% and 72%, the “Population Hoechst High Intensity Objects (%)” value [3] was 0% and the “Population Membrane Permeable-Phenotype (%)” value [3] was 2% and 6%. For the same compound, the “Population Mitochondria Different-Phenotype (%)” value [3] was 0%, the “Population Mitotic Cells (%)” value [3] was 57% and 73% and the “Population Normal (%)” value [3] was 100%. The “Population Pyknosed Nuclei (%)” value [3] was 18% and 17%, the “Population Tubulin-Different-Phenotype (%)” value [3] was 4% and 6% and the “Total Cell Count” value [3] was 183 and 219. The “Population Apoptotic (%)” value [4] was 69% and 61%, the “Population Fragmented Nuclei (%)” value [4] was 10% and 12% and the “Population Healthy Nuclei (%)” value [4] was 82% and 75%. The “Population Hoechst High Intensity Objects (%)” value [4] was 0%, the “Population Membrane Permeable-Phenotype (%)” value [4] was 4% and 2% and the “Population Mitochondria Different-Phenotype (%)” value [4] was 1% and 3%. The “Population Mitotic Cells (%)” value [4] was 30% and 38%, the “Population Normal (%)” value [4] was 100% and 99% and the “Population Pyknosed Nuclei (%)” value [4] was 6% and 12%. For the same compound, the “Population Tubulin-Different-Phenotype (%)” value [4] was 26% and 23%, the “Total Cell Count” value [4] was 191 and 241 and the “Population Apoptotic (%)” value [5] was 65% and 75%. The “Population Fragmented Nuclei (%)” value [5] was 17% and 14%, the “Population Healthy Nuclei (%)” value [5] was 65% and 68% and the “Population Hoechst High Intensity Objects (%)” value [5] was 0%. The “Population Membrane Permeable-Phenotype (%)” value [5] was 2% and 3%, the “Population Mitochondria Different-Phenotype (%)” value [5] was 0% and the “Population Mitotic Cells (%)” value [5] was 34% and 25%. For the same compound, the “Population Normal (%)” value [5] was 99% and 100%, the “Population Pyknosed Nuclei (%)” value [5] was 17% and the “Population Tubulin-Different-Phenotype (%)” value [5] was 10% and 6%. The “Total Cell Count” value [5] was 185 and 211, the “Population Apoptotic (%)” value [6] was 73% and 62% and the “Population Fragmented Nuclei (%)” value [6] was 15% and 11%. The “Population Healthy Nuclei (%)” value [6] was 77% and 76%, the “Population Hoechst High Intensity Objects (%)” value [6] was 0% and the “Population Membrane Permeable-Phenotype (%)” value [6] was 0%. For the same compound, the “Population Mitochondria Different-Phenotype (%)” value [6] was 0% and 2%, the “Population Mitotic Cells (%)” value [6] was 26% and 37% and the “Population Normal (%)” value [6] was 100%. For the same compound, the “Population Pyknosed Nuclei (%)” value [6] was 7% and 11%, the “Population Tubulin-Different-Phenotype (%)” value [6] was 30% and 28% and the “Total Cell Count” value [6] was 201 and 239.
